ChEMBL document CHEMBL1240527, “3'-Deoxy phosphoramidate dinucleosides as improved inhibitors of hepatitis C virus subgenomic replicon and NS5B polymerase activity” (J Med Chem, 2010)

How the values were obtained:
[1] = Inhibition of HCV recombinant His6x-tagged NS5B Cdelta55 polymerase-mediated RNA synthesis expressed in Escherichia coli BL21(DE3) assessed as reduction of pppGpC accumulation after 15 mins; set-up: species or system Hepacivirus hominis
Procedure, shortened: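 Inhibitor range 0–1000 μM. Reaction started with 2 mM MnCl2, 1 mM MgCl2, 50 μM γ-32P-GTP and 100 μM CTP, then 15 min at 30 C. EDTA/formamide quench. pppGpC resolved on sequencing gel and quantified by phosphorimaging. IC50 fitted; at least three experiments.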

[2] = system: Hepatitis C virus; test: Antiviral activity against HCV1b infected in human HuH6 cells assessed as inhibition of viral RNA replication after 3 days by RT-PCR analysis; assay type: functional, organism-based, Hepacivirus hominis; details: genotype 1b, HuH-6, 72 h
Procedure, shortened: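 Huh-6 cells stably carrying a genotype 1b (Con1-derived) subgenomic HCV replicon, seeded 1.5 × 10^4 cells/well and incubated 24 h at 37 C, 5% CO2. Then exposed to serial dilutions from 0.025 to 65 μM (10 concentrations) in complete DMEM for 3 days. Lysates assayed for replicon RNA by real-time RT-qPCR against a neomycin-plasmid standard curve. EC50 is 50% RNA reduction versus untreated control, averaged over three independent experiments.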

[3] = Cytotoxicity against human HuH6 cells after 3 days by MTS/PMS method; assay type: cell-based
Procedure, shortened: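 Run in parallel with the replicon assay: Huh-6 genotype 1b replicon cells seeded 1.5 × 10^4/well, treated 24 h later with 0.025–65 μM compound in complete DMEM for 3 days at 37 C, 5% CO2. Cell number read by MTS/PMS. CC50 is the concentration giving 50% reduction in proliferation of exponentially growing cells versus untreated control.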

SMILES	IC50 [1] [µM]	EC50 [2] [µM]	CC50 at 72 h [3] [µM]
CO[C@@H]1[C@H](OP(=O)(NCCCCCC(=O)O)OC[C@@H]2C[C@@H](O)[C@H](n3ccc(N)nc3=O)O2)[C@@H](COP(=O)(O)O)O[C@H]1n1cnc2c(=O)[nH]c(N)nc21 (some centres undefined)	34	1.7	> 65
CO[C@@H]1[C@H](OP(=O)(NCCCOP(=O)(O)O)OC[C@@H]2C[C@@H](O)[C@H](n3ccc(N)nc3=O)O2)[C@@H](CO)O[C@H]1n1cnc2c(=O)[nH]c(N)nc21 (some centres undefined)	21	–	–
CO[C@@H]1[C@H](OP(=O)(NCCCC(C(=O)O)C(=O)O)OC[C@@H]2C[C@@H](O)[C@H](n3ccc(N)nc3=O)O2)[C@@H](CO)O[C@H]1n1cnc2c(=O)[nH]c(N)nc21 (some centres undefined)	19	–	–
CO[C@@H]1[C@H](OP(=O)(NCCCCCC(=O)O)OC[C@@H]2C[C@@H](O)[C@H](n3ccc(N)nc3=O)O2)[C@@H](CO)O[C@H]1n1cnc2c(=O)[nH]c(N)nc21 (some centres undefined)	67	–	–
CO[C@@H]1[C@H](OP(=O)(NCCCOP(=O)(O)O)OC[C@@H]2C[C@@H](O)[C@H](n3ccc(N)nc3=O)O2)[C@@H](COP(=O)(O)O)O[C@H]1n1cnc2c(=O)[nH]c(N)nc21 (some centres undefined)	10	3.9	> 65
CO[C@@H]1[C@H](OP(=O)(NCCCC(C(=O)O)C(=O)O)OC[C@@H]2C[C@@H](O)[C@H](n3ccc(N)nc3=O)O2)[C@@H](COP(=O)(O)O)O[C@H]1n1cnc2c(=O)[nH]c(N)nc21 (some centres undefined)	8	2.6	> 65
COCCOCCNP(=O)(OC[C@@H]1C[C@@H](O)[C@H](n2ccc(N)nc2=O)O1)O[C@H]1[C@@H](OC)[C@H](n2cnc3c(=O)[nH]c(N)nc32)O[C@@H]1COP(=O)(O)O (some centres undefined)	18	3.6	> 65
CO[C@@H]1[C@H](O[P@@](=O)(NCCCOP(=O)(O)O)OC[C@@H]2C[C@@H](O)[C@H](n3ccc(N)nc3=O)O2)[C@@H](COP(=O)(O)O)O[C@H]1n1cnc2c(=O)[nH]c(N)nc21	20.3	–	–
CO[C@@H]1[C@H](O[P@](=O)(NCCCOP(=O)(O)O)OC[C@@H]2C[C@@H](O)[C@H](n3ccc(N)nc3=O)O2)[C@@H](COP(=O)(O)O)O[C@H]1n1cnc2c(=O)[nH]c(N)nc21	18.5	–	–
CO[C@@H]1[C@H](O[P@@](=O)(NCCCC(C(=O)O)C(=O)O)OC[C@@H]2C[C@@H](O)[C@H](n3ccc(N)nc3=O)O2)[C@@H](COP(=O)(O)O)O[C@H]1n1cnc2c(=O)[nH]c(N)nc21	121	–	–
CO[C@@H]1[C@H](O[P@](=O)(NCCCC(C(=O)O)C(=O)O)OC[C@@H]2C[C@@H](O)[C@H](n3ccc(N)nc3=O)O2)[C@@H](COP(=O)(O)O)O[C@H]1n1cnc2c(=O)[nH]c(N)nc21	57	–	–
COCCOCCN[P@@](=O)(OC[C@@H]1C[C@@H](O)[C@H](n2ccc(N)nc2=O)O1)O[C@H]1[C@@H](OC)[C@H](n2cnc3c(=O)[nH]c(N)nc32)O[C@@H]1COP(=O)(O)O	64	–	–
COCCOCCN[P@](=O)(OC[C@@H]1C[C@@H](O)[C@H](n2ccc(N)nc2=O)O1)O[C@H]1[C@@H](OC)[C@H](n2cnc3c(=O)[nH]c(N)nc32)O[C@@H]1COP(=O)(O)O	42	–	–
COCCNP(=O)(OC[C@@H]1C[C@@H](O)[C@H](n2ccc(N)nc2=O)O1)O[C@H]1[C@@H](OC)[C@H](n2cnc3c(=O)[nH]c(N)nc32)O[C@@H]1COP(=O)(O)O (some centres undefined)	29	19.4	> 65
COCCN[P@@](=O)(OC[C@@H]1C[C@@H](O)[C@H](n2ccc(N)nc2=O)O1)O[C@H]1[C@@H](OC)[C@H](n2cnc3c(=O)[nH]c(N)nc32)O[C@@H]1COP(=O)(O)O	72	1.6	> 65
COCCN[P@](=O)(OC[C@@H]1C[C@@H](O)[C@H](n2ccc(N)nc2=O)O1)O[C@H]1[C@@H](OC)[C@H](n2cnc3c(=O)[nH]c(N)nc32)O[C@@H]1COP(=O)(O)O	7	2.5	> 65
COCCN[P@@](=O)(OC[C@H]1O[C@@H](n2ccc(N)nc2=O)[C@H](O)[C@@H]1O)O[C@H]1[C@@H](OC)[C@H](n2cnc3c(=O)[nH]c(N)nc32)O[C@@H]1COP(=O)(O)O	28	38	> 65
COCCN[P@](=O)(OC[C@H]1O[C@@H](n2ccc(N)nc2=O)[C@H](O)[C@@H]1O)O[C@H]1[C@@H](OC)[C@H](n2cnc3c(=O)[nH]c(N)nc32)O[C@@H]1COP(=O)(O)O	37	4.5	> 65
CO[C@@H]1[C@H](O[P@@](=O)(NCCCCCC(=O)O)OC[C@@H]2C[C@@H](O)[C@H](n3ccc(N)nc3=O)O2)[C@@H](COP(=O)(O)O)O[C@H]1n1cnc2c(=O)[nH]c(N)nc21	9	–	–
CO[C@@H]1[C@H](O[P@](=O)(NCCCCCC(=O)O)OC[C@@H]2C[C@@H](O)[C@H](n3ccc(N)nc3=O)O2)[C@@H](COP(=O)(O)O)O[C@H]1n1cnc2c(=O)[nH]c(N)nc21	13	–	–
CO[C@@H]1[C@H](O[P@@](=O)(NCCCCCC(=O)O)OC[C@H]2O[C@@H](n3ccc(N)nc3=O)[C@H](O)[C@@H]2O)[C@@H](COP(=O)(O)O)O[C@H]1n1cnc2c(=O)[nH]c(N)nc21	26	–	–
CO[C@@H]1[C@H](O[P@](=O)(NCCCCCC(=O)O)OC[C@H]2O[C@@H](n3ccc(N)nc3=O)[C@H](O)[C@@H]2O)[C@@H](COP(=O)(O)O)O[C@H]1n1cnc2c(=O)[nH]c(N)nc21	16	–	–
CO[C@@H]1[C@H](OP(=O)(NCCCCCC(=O)O)OC[C@H]2O[C@@H](n3ccc(N)nc3=O)[C@H](O)[C@@H]2O)[C@@H](COP(=O)(O)O)O[C@H]1n1cnc2c(=O)[nH]c(N)nc21 (some centres undefined)	83	–	–
COCCNP(=O)(OC[C@H]1O[C@@H](n2ccc(N)nc2=O)[C@H](O)[C@@H]1O)O[C@H]1[C@@H](OC)[C@H](n2cnc3c(=O)[nH]c(N)nc32)O[C@@H]1COP(=O)(O)O (some centres undefined)	140	> 50	> 65
